From ChEMBL document CHEMBL1140709, “Design, synthesis, and biological evaluation of (E)-styrylbenzylsulfones as novel anticancer agents” (J Med Chem, 2008)
Active and inactive are the calls of the source. No cut-off for these calls is given here.

Key:
[1] = Antitumor activity against human H157 cells by trypan blue exclusion assay; format: functional, cell-based; conditions: NCI-H157
Procedure, shortened: (§1)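 Tumour cells were grown in DMEM or RPMI with 10% fetal bovine serum and 1 unit/mL penicillin-streptomycin. They were seeded in six-well dishes at 1.0 × 10⁵ cells/mL/well, and compound was added 24 h later over a range of concentrations. After 96 h of exposure, viable cells in duplicate wells were counted by trypan blue exclusion.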

Rattus norvegicus [2] = experiment: Hematotoxicity in rat at 100 mg/kg, iv; format: organism-based; set-up: dose 100 mg/kg, route intravenous; conditions: in vivo
Procedure, shortened: (§2)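 Rats were given the water-soluble phosphate form iv in single-dose and repeat-dose (28 daily injections) toxicology studies, with biochemical and cellular analysis.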

BT-20 [3] = experiment: Antitumor activity against human BT20 cells by trypan blue exclusion assay; format: functional, cell-based; procedure, shortened: as §1
DLD-1 = experiment: Antitumor activity against human DLD1 cells by trypan blue exclusion assay; format: functional, cell-based; procedure, shortened: as §1
MIA PaCa-2 = experiment: Growth inhibition of human MiaPaCa2 cells after 3 weeks by soft agar colony formation assay; format: functional, cell-based
Procedure, shortened: (§3)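 Noble agar: 0.8% bottom layer; cells (1.0 × 10⁵ for MIA-PaCa-2) in medium with compound at various concentrations, mixed into 0.4% top agar. Each concentration in triplicate; 3 weeks at 37 °C, 5% CO₂. Stained with 0.05% nitroblue tetrazolium for 48 h and colonies photographed.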

DU-145 [4] = experiment: Antitumor activity against AR-negative human DU145 cells by trypan blue exclusion assay; format: functional, cell-based; procedure, shortened: as §1
Mus musculus [5] = experiment: Effect on liver damage in CD1 mouse at 100 mg/kg, iv; format: ADME, organism-based; set-up: dose 100 mg/kg, route intravenous; conditions: in vivo
DU-145 [6] = experiment: Growth inhibition of human DU145 after 3 weeks by soft agar colony formation assay; format: functional, cell-based; procedure, shortened: as §3
Mus musculus [7] = experiment: Neurotoxicity in CD1 mouse at 100 mg/kg, iv; format: toxicity, organism-based; set-up: dose 100 mg/kg, route intravenous; conditions: in vivo
BT-20 [8] = experiment: Growth inhibition of human BT20 after 3 weeks by soft agar colony formation assay; format: functional, cell-based; procedure, shortened: as §3
Rattus norvegicus [9] = experiment: Neurotoxicity in rat at 100 mg/kg, iv; format: toxicity, organism-based; set-up: dose 100 mg/kg, route intravenous; conditions: in vivo; procedure, shortened: as §2
Rattus norvegicus [10] = experiment: Effect on liver damage in rat at 100 mg/kg, iv; format: ADME, organism-based; set-up: dose 100 mg/kg, route intravenous; conditions: in vivo; procedure, shortened: as §2
Mus musculus [11] = experiment: Hematotoxicity in CD1 mouse at 100 mg/kg, iv; format: organism-based; set-up: dose 100 mg/kg, route intravenous; conditions: in vivo
Procedure, shortened: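 CD-1 mice received 200 µL iv of PBS or drug (10 mg/mL; 100 mg/kg). Bone marrow was taken from femur and tibia 12, 24 or 48 h later. Cells were cultured in duplicate in methylcellulose with stem cell factor 50 ng/mL, IL-3 10 ng/mL, IL-6 10 ng/mL, transferrin 200 µg/mL and erythropoietin 3 units/mL. Total, myeloid and lymphoid colony-forming units were counted after 1 week.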

BT-20 [12] = experiment: Antitumor activity against human BT20 xenografted athymic NCR-nu/nu mouse at 50 mg/kg, ip after 22 days

## COc1cc(OC)c(/C=C/S(=O)(=O)Cc2ccc(OC)c(OP(=O)([O-])O)c2)c(OC)c1.[Na+]
[1]
  IC50: 7 nM
Rattus norvegicus [2]
  Activity: Non-toxic
BT-20 [3]
  IC50: 5 nM
DLD-1
  IC50: 7 nM
MIA PaCa-2
  Activity: Dose-dependent effect
DU-145 [4]
  IC50: 2.5 nM
Mus musculus [5]
  Activity: Non-toxic
DU-145 [6]
  Activity: Dose-dependent effect
Mus musculus [7]
  Activity: Non-toxic
BT-20 [8]
  Activity: Dose-dependent effect
Rattus norvegicus [9]
  Activity: Non-toxic
Rattus norvegicus [10]
  Activity: Non-toxic
Mus musculus [11]
  Activity: Non-toxic
BT-20 [12]
  Activity: Active
